Usually EC50 stands for the concentration that produces a half-maximal response. What is called Ki is the dissociation constant of the complex between target and ligand, obtained from inhibition or displacement. Low values mean a stronger hold on the target, high ones a looser hold on the target.

Assay [1] deals with T1, Glucagon-like peptide 1 receptor (Homo sapiens, UniProt P43220). Description: Agonist activity at human GLP-1R expressed in CHO cells assessed as cAMP accumulation incubated for 30 mins relative to GLP1. Type of assay: functional, cell-based. Summed up: (§1)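 CHO cells stably expressing human GLP-1R, grown in DMEM/F12 with GlutaMAX, PenStrep and Geneticin, were lifted and resuspended in HBSS with 5.56 mM glucose, 0.1% BSA, 0.5 mM IBMX, 5 mM HEPES (final). 1000 cells/well were exposed to compound (10 μM to 100 fM) for 30 min at room temperature. After lysis with tracer/ULight reagents (2 h, room temperature), cAMP was read by LANCE Ultra TR-FRET. Values are geometric means with standard error.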
T1 sequence (P43220 whole entry): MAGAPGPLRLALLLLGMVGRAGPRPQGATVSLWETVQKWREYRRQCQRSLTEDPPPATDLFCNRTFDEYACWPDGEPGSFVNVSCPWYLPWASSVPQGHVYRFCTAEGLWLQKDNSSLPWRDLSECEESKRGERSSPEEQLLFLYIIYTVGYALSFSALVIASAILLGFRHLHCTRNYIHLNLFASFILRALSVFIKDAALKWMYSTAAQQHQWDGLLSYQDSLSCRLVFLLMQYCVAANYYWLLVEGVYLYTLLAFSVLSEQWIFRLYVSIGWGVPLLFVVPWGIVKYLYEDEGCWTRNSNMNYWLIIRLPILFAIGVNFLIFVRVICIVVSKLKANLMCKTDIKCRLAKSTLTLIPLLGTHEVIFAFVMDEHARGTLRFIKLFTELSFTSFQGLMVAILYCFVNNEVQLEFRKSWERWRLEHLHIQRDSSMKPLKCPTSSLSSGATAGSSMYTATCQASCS
In general terms: cAMP levels reflect the balance of adenylyl cyclase and phosphodiesterase activity.

In assay [2] the target is T1, Glucagon-like peptide 1 receptor. Description: Agonist activity at human GLP-1R expressed in CHO cells assessed as cAMP accumulation incubated for 30 mins. Type of assay: functional, cell-based. Summed up: as §1
The target is the same in assay [3]. Description: Displacement of [125I]-18 from human GLP-1R expressed in CHO cell membranes incubated for 120 mins by scintillation counting based radioligand binding assay. For orientation: In a radioligand displacement assay an active substance lowers the binding of a labelled ligand.
Assay [4] shares this target. The assay can be described thus: Ratio of Ki for displacement of [125I]-18 from human GLP-1R expressed in CHO cell membranes by scintillation counting based radioligand binding assay to EC50 for Agonist activity at human GLP-1R expressed in CHO cells assessed as cAMP accumulation.

Positions of bridges follow the written chain, without caps; N, C: chain ends. Non-standard residues stand in square brackets, D forms with d. Residues, ends and D or L forms follow the SMILES beside them. Bip(2'-Et-4'-OMe) = CCc1cc(OC)ccc1-c1ccc(C[C@H](N)C(=O)O)cc1; Bip(2'-Me) = Cc1ccccc1-c1ccc(C[C@H](N)C(=O)O)cc1; αMePhe(2,6-F2) = C[C@](N)(Cc1c(F)cccc1F)C(=O)O; Tyr(3-I) = N[C@@H](Cc1ccc(O)c(I)c1)C(=O)O; αMePhe(2-F) = C[C@](N)(Cc1ccccc1F)C(=O)O; hhPhe = N[C@@H](CCCc1ccccc1)C(=O)O; Aad = N[C@@H](CCCC(=O)O)C(=O)O; Aib = CC(C)(N)C(=O)O

With `CCc1cc(OC)ccc1-c1ccc(C[C@H](NC(=O)[C@H](CC(=O)O)NC(=O)[C@H](CO)NC(=O)[C@@H](NC(=O)[C@](C)(Cc2ccccc2F)NC(=O)[C@@H]2CSSC[C@@H](NC(=O)[C@@H](N)Cc3cnc[nH]3)C(=O)N[C@@H](CCC(=O)O)C(=O)NCC(=O)N2)[C@@H](C)O)C(=O)N[C@@H](CCCc2ccccc2)C(N)=O)cc1`, the Activity in assay [1] is over 85%. In assay [2], the EC50 was 600 nM. Moreover, the Ki in assay [3] was 2400 nM.
With `CCc1cc(OC)ccc1-c1ccc(C[C@H](NC(=O)[C@H](CC(=O)O)NC(=O)[C@H](CO)NC(=O)[C@@H](NC(=O)[C@](C)(Cc2ccccc2F)NC(=O)[C@@H]2CCSSCC[C@@H](NC(=O)[C@@H](N)Cc3cnc[nH]3)C(=O)N[C@@H](CCC(=O)O)C(=O)NCC(=O)N2)[C@@H](C)O)C(=O)N[C@@H](CCCc2ccccc2)C(N)=O)cc1`, the Activity in assay [1] is over 85%. Moreover, the concentration for a half-maximal effect (EC50) in assay [2] was 200 nM. This molecule also yielded an inhibition constant Ki in assay [3] of 1700 nM.
As for `CCc1cc(OC)ccc1-c1ccc(C[C@H](NC(=O)[C@H](CC(=O)O)NC(=O)[C@H](CO)NC(=O)[C@@H](NC(=O)[C@](C)(Cc2ccccc2F)NC(=O)[C@@H]2CSSC[C@H](NC(=O)[C@@H](N)Cc3cnc[nH]3)C(=O)N[C@@H](CCC(=O)O)C(=O)NCC(=O)N2)[C@@H](C)O)C(=O)N[C@@H](CCCc2ccccc2)C(N)=O)cc1`, the Activity in assay [1] is over 85%. The EC50 in assay [2] was 670 nM. In assay [3], the Ki is over 3100 nM.
On the same counts, the results for `CCc1cc(OC)ccc1-c1ccc(C[C@H](NC(=O)[C@@H]2CCCCNC(=O)CC[C@H](NC(=O)CNC(=O)[C@H](CCC(=O)O)NC(=O)C(C)(C)NC(=O)[C@@H](N)Cc3cnc[nH]3)C(=O)N[C@@](C)(Cc3ccccc3F)C(=O)N[C@@H]([C@@H](C)O)C(=O)N[C@@H](CO)C(=O)N2)C(=O)N[C@@H](CCCc2ccccc2)C(N)=O)cc1` (H-H[Aib]EGE[αMePhe(2-F)]TSK[Bip(2'-Et-4'-OMe)][hhPhe]-NH2; lactam 5-9) are over 85%, 430 nM and 320 nM.
On the same counts, the results for `CCc1cc(OC)ccc1-c1ccc(C[C@H](NC(=O)[C@H](CC(=O)O)NC(=O)[C@H](CO)NC(=O)[C@@H](NC(=O)[C@](C)(Cc2ccccc2F)NC(=O)[C@H]2CCSSCC[C@@H](NC(=O)[C@@H](N)Cc3cnc[nH]3)C(=O)N[C@@H](CCC(=O)O)C(=O)NCC(=O)N2)[C@@H](C)O)C(=O)N[C@@H](CCCc2ccccc2)C(N)=O)cc1` are over 85%, 0.73 nM and 41 nM.
Regarding `CCc1cc(OC)ccc1-c1ccc(C[C@H](NC(=O)[C@H](CC(=O)O)NC(=O)[C@H](CO)NC(=O)[C@@H](NC(=O)[C@](C)(Cc2ccccc2F)NC(=O)[C@H]2CSSCC[C@@H](NC(=O)[C@@H](N)Cc3cnc[nH]3)C(=O)N[C@@H](CCC(=O)O)C(=O)NCC(=O)N2)[C@@H](C)O)C(=O)N[C@@H](CCCc2ccccc2)C(N)=O)cc1`, in assay [4], the Ratio stood at 43. The Activity in assay [1] was over 85%. Moreover, the half-maximal effective concentration (EC50) in assay [2] came out at 110 nM. Moreover, the affinity in assay [3] corresponds to a Ki of 4800 nM.
Take `CCc1cc(OC)ccc1-c1ccc(C[C@H](NC(=O)[C@H](CC(=O)O)NC(=O)[C@H](CO)NC(=O)[C@@H](NC(=O)[C@](C)(Cc2ccccc2F)NC(=O)[C@@H]2CCSSCC[C@H](NC(=O)[C@@H](N)Cc3cnc[nH]3)C(=O)N[C@@H](CCC(=O)O)C(=O)NCC(=O)N2)[C@@H](C)O)C(=O)N[C@@H](CCCc2ccccc2)C(N)=O)cc1`: the Activity in assay [1] is over 85%. For the same molecule, the EC50 in assay [2] is 390 nM. The molecule further displayed a Ki in assay [3] of 3000 nM.
The like results for `CCc1cc(OC)ccc1-c1ccc(C[C@H](NC(=O)[C@H](CC(=O)O)NC(=O)[C@H](CO)NC(=O)[C@@H](NC(=O)[C@](C)(Cc2ccccc2F)NC(=O)[C@H]2CCSSC[C@@H](NC(=O)[C@@H](N)Cc3cnc[nH]3)C(=O)N[C@@H](CCC(=O)O)C(=O)NCC(=O)N2)[C@@H](C)O)C(=O)N[C@@H](CCCc2ccccc2)C(N)=O)cc1` were, in that order, over 85%, 81 nM and 550 nM.
The like results for `CCc1cc(OC)ccc1-c1ccc(C[C@H](NC(=O)[C@H](CC(=O)O)NC(=O)[C@H](CO)NC(=O)[C@@H](NC(=O)[C@](C)(Cc2ccccc2F)NC(=O)[C@@H](NC(=O)CNC(=O)[C@H](CCC(=O)O)NC(=O)C(C)(C)NC(=O)[C@@H](N)Cc2cnc[nH]2)[C@@H](C)O)[C@@H](C)O)C(=O)N[C@@H](Cc2ccc(O)c(I)c2)C(N)=O)cc1` (H-H[Aib]EGT[αMePhe(2-F)]TSD[Bip(2'-Et-4'-OMe)][Tyr(3-I)]-NH2) were, in that order, over 85%, 0.045 nM and 6 nM.
On the same counts, the results for `CCc1cc(OC)ccc1-c1ccc(C[C@H](NC(=O)[C@@H]2CC(=O)NCCCC[C@H](NC(=O)CNC(=O)[C@H](CCC(=O)O)NC(=O)C(C)(C)NC(=O)[C@@H](N)Cc3cnc[nH]3)C(=O)N[C@@](C)(Cc3ccccc3F)C(=O)N[C@@H]([C@@H](C)O)C(=O)N[C@@H](CO)C(=O)N2)C(=O)N[C@@H](CCCc2ccccc2)C(N)=O)cc1` (H-H[Aib]EGK[αMePhe(2-F)]TSD[Bip(2'-Et-4'-OMe)][hhPhe]-NH2; lactam 5-9) are over 85%, 68 nM and 59 nM.
Regarding `CCc1cc(OC)ccc1-c1ccc(C[C@H](NC(=O)[C@H](CC(=O)O)NC(=O)[C@H](CO)NC(=O)[C@@H](NC(=O)[C@](C)(Cc2ccccc2F)NC(=O)[C@H]2CCSSCC[C@H](NC(=O)[C@@H](N)Cc3cnc[nH]3)C(=O)N[C@@H](CCC(=O)O)C(=O)NCC(=O)N2)[C@@H](C)O)C(=O)N[C@@H](CCCc2ccccc2)C(N)=O)cc1`, the Activity in assay [1] was over 85%. Also, in assay [2], the EC50 is 1.8 nM. The same molecule gave a Ki in assay [3] of 130 nM.
On the same counts, the results for `CCc1cc(OC)ccc1-c1ccc(C[C@H](NC(=O)[C@@H]2CCCC(=O)NCCCC[C@H](NC(=O)CNC(=O)[C@H](CCC(=O)O)NC(=O)C(C)(C)NC(=O)[C@@H](N)Cc3cnc[nH]3)C(=O)N[C@@](C)(Cc3ccccc3F)C(=O)N[C@@H]([C@@H](C)O)C(=O)N[C@@H](CO)C(=O)N2)C(=O)N[C@@H](CCCc2ccccc2)C(N)=O)cc1` (H-H[Aib]EGK[αMePhe(2-F)]TS[Aad][Bip(2'-Et-4'-OMe)][hhPhe]-NH2; lactam 5-9) are over 85%, 95 nM and 300 nM.
On the same counts, the results for `CCc1cc(OC)ccc1-c1ccc(C[C@H](NC(=O)[C@@H]2CCCCNC(=O)C[C@H](NC(=O)CNC(=O)[C@H](CCC(=O)O)NC(=O)C(C)(C)NC(=O)[C@@H](N)Cc3cnc[nH]3)C(=O)N[C@@](C)(Cc3ccccc3F)C(=O)N[C@@H]([C@@H](C)O)C(=O)N[C@@H](CO)C(=O)N2)C(=O)N[C@@H](CCCc2ccccc2)C(N)=O)cc1` (H-H[Aib]EGD[αMePhe(2-F)]TSK[Bip(2'-Et-4'-OMe)][hhPhe]-NH2; lactam 5-9) are over 85%, 320 nM and 1200 nM.
On the same counts, the results for `CCc1cc(OC)ccc1-c1ccc(C[C@H](NC(=O)[C@H](CC(=O)O)NC(=O)[C@H](CO)NC(=O)[C@@H](NC(=O)[C@](C)(Cc2ccccc2F)NC(=O)[C@H]2CSSCC[C@H](NC(=O)[C@@H](N)Cc3cnc[nH]3)C(=O)N[C@@H](CCC(=O)O)C(=O)NCC(=O)N2)[C@@H](C)O)C(=O)N[C@@H](CCCc2ccccc2)C(N)=O)cc1` are over 85%, 730 nM and over 8000 nM.
Turning to `CCc1cc(OC)ccc1-c1ccc(C[C@H](NC(=O)[C@H](CC(=O)O)NC(=O)[C@H](CO)NC(=O)[C@@H](NC(=O)[C@](C)(Cc2c(F)cccc2F)NC(=O)[C@@H](NC(=O)CNC(=O)[C@H](CCC(=O)O)NC(=O)C(C)(C)NC(=O)[C@@H](N)Cc2cnc[nH]2)[C@@H](C)O)[C@@H](C)O)C(=O)N[C@@H](Cc2ccc(-c3ccccc3C)cc2)C(N)=O)cc1` (H-H[Aib]EGT[αMePhe(2,6-F2)]TSD[Bip(2'-Et-4'-OMe)][Bip(2'-Me)]-NH2), the Ratio in assay [4] is 3.5. In assay [1], the Activity is over 85%. In addition, the EC50 in assay [2] stood at 0.19 nM. Further, in assay [3], affinity was put at a Ki of 0.66 nM.
The like results for `CCc1cc(OC)ccc1-c1ccc(C[C@H](NC(=O)[C@H](CC(=O)O)NC(=O)[C@H](CO)NC(=O)[C@@H](NC(=O)[C@](C)(Cc2ccccc2F)NC(=O)[C@@H](NC(=O)CNC(=O)[C@H](CCC(=O)O)NC(=O)C(C)(C)NC(=O)[C@@H](N)Cc2cnc[nH]2)[C@@H](C)O)[C@@H](C)O)C(=O)N[C@@H](CCCc2ccccc2)C(N)=O)cc1` (H-H[Aib]EGT[αMePhe(2-F)]TSD[Bip(2'-Et-4'-OMe)][hhPhe]-NH2) were, in that order, 3.5, over 85%, 0.12 nM and 0.57 nM.
For the molecule `CCc1cc(OC)ccc1-c1ccc(C[C@H](NC(=O)[C@H](CC(=O)O)NC(=O)[C@H](CO)NC(=O)[C@@H](NC(=O)[C@](C)(Cc2ccccc2F)NC(=O)[C@H]2CCSSC[C@H](NC(=O)[C@@H](N)Cc3cnc[nH]3)C(=O)N[C@@H](CCC(=O)O)C(=O)NCC(=O)N2)[C@@H](C)O)C(=O)N[C@@H](CCCc2ccccc2)C(N)=O)cc1`, the Activity in assay [1] is over 85%. Moreover, the EC50 in assay [2] stood at 190 nM. In assay [3], this molecule gave an inhibition constant Ki of 980 nM.
On to `CCc1cc(OC)ccc1-c1ccc(C[C@H](NC(=O)[C@@H]2CCC(=O)NCCCC[C@H](NC(=O)CNC(=O)[C@H](CCC(=O)O)NC(=O)C(C)(C)NC(=O)[C@@H](N)Cc3cnc[nH]3)C(=O)N[C@@](C)(Cc3ccccc3F)C(=O)N[C@@H]([C@@H](C)O)C(=O)N[C@@H](CO)C(=O)N2)C(=O)N[C@@H](CCCc2ccccc2)C(N)=O)cc1` (H-H[Aib]EGK[αMePhe(2-F)]TSE[Bip(2'-Et-4'-OMe)][hhPhe]-NH2; lactam 5-9), for which, in assay [1], the Activity was over 85%. Also, the half-maximal effective concentration (EC50) in assay [2] was found to be 10 nM. The same molecule gave a Ki in assay [3] of 17 nM.

(Values after ChEMBL document CHEMBL3425455, “Short Hydrophobic Peptides with Cyclic Constraints Are Potent Glucagon-like Peptide-1 Receptor (GLP-1R) Agonists” (J Med Chem, 2015).)
